Assay [1] addresses Bromodomain testis-specific protein (Homo sapiens, UniProt Q58F21). In words: Inhibition of BRDT-BD1 (unknown origin) incubated for 1 hr by AlphaScreen biotin-JQ1 competition assay. In outline:
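BD protein at 40 nM, Ni-coated acceptor and streptavidin donor beads each 25 μg/mL. Buffer 50 mM HEPES, 150 mM NaCl, 0.1% BSA, 0.01% Tween20, pH 7.5. Compounds delivered in DMSO. Run under low light, read after 1 h at room temperature.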

In assay [2] the target is T1, Serine/threonine-protein kinase PLK1 (Homo sapiens, UniProt P53350). As to the kind of experiment: Inhibition of human recombinant PLK1 by Z-Lyte assay.
T1 sequence (P53350 whole entry): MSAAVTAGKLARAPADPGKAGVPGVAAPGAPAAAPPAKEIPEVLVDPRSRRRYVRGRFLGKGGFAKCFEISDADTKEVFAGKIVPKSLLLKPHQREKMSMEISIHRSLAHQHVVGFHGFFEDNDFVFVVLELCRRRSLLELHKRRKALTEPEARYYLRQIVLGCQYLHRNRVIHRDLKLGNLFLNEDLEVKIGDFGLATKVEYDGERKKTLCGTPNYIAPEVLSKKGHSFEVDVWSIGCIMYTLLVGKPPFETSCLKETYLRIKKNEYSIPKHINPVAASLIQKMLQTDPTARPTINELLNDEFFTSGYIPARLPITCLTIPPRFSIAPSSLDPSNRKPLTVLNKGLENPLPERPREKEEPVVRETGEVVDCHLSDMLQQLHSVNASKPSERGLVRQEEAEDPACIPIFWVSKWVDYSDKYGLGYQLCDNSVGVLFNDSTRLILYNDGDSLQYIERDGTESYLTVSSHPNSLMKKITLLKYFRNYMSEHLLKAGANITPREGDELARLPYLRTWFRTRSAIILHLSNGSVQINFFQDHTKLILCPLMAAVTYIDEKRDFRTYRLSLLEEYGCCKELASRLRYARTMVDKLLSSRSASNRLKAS
Assay [3] addresses T2, Bromodomain-containing protein 4 (Homo sapiens, UniProt O60885). As to the kind of experiment: Inhibition of BRD4-BD1 (unknown origin) incubated for 1 hr by AlphaScreen biotin-JQ1 competition assay.
The target of assay [4] is Serine/threonine-protein kinase PLK3 (Homo sapiens) (UniProt Q9H4B4). In words: Inhibition of human PLK3 expressed in mammalian expression system assessed as remaining enzyme activity at 1 uM. An outline of the steps:
(§1)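 Single-concentration binding panel at 1 uM: BROMOscan (32 bromodomains) and KINOMEscan (468 kinases) competition-binding platforms. Reported as % of DMSO control.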

In assay [5] the target is T1, Serine/threonine-protein kinase PLK1. In words: Inhibition of human PLK1 expressed in mammalian expression system assessed as remaining enzyme activity at 1 uM. An outline of the steps:
as §1

In assay [6] the target is T2, Bromodomain-containing protein 4. In words: Inhibition of human BRD4-BD1 expressed in bacterial expression system assessed as remaining activity at 1 uM. In outline: as §1
For assay [7], the target named is Serine/threonine-protein kinase PLK2 (Homo sapiens) (UniProt Q9NYY3). As to the kind of experiment: Inhibition of human PLK2 expressed in mammalian expression system assessed as remaining enzyme activity at 1 uM. An outline of the steps: as §1
Chain of Serine/threonine-protein kinase PLK2 (Homo sapiens) (Q9NYY3 whole entry, looked up): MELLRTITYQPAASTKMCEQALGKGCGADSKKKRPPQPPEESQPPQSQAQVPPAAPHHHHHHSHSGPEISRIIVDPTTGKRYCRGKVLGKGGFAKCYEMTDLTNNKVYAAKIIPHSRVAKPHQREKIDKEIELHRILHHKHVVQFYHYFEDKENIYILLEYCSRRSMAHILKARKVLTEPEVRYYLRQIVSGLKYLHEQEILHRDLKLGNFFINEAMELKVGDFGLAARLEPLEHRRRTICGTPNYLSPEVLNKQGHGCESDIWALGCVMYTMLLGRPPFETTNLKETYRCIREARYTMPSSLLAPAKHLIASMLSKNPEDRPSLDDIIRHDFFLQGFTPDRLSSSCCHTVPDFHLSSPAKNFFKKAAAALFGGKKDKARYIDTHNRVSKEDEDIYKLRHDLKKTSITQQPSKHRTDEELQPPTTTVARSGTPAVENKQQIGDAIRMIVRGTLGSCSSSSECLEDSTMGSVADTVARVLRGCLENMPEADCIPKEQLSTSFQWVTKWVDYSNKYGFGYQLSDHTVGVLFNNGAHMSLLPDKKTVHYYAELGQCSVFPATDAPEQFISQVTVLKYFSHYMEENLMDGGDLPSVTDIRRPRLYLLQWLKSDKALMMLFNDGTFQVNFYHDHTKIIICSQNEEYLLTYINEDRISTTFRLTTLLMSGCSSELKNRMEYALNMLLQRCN
The species named for a further assay is Homo sapiens. In words: Selectivity index, ratio of IC50 for inhibition of BRD4-BD1 (unknown origin) to IC50 for human recombinant PLK1.
The next assay concerns MOLM-13. As to the kind of experiment: Induction of cell cycle arrest in human MOLM13 assessed as accumulation at G1/G2 phase at 1 uM incubated for 24 hrs by propidium iodide staining based flow cytometry. The format is functional. In outline:
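MOLM13 cells exposed to 1 μM compound for 24 h, then harvested, stained with propidium iodide and PI fluorescence measured on a flow cytometer for cell-cycle distribution.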

pIC50: −log10 of the molar value. The source made the active and inactive calls. The rule behind the calls is not given here. A value given as a limit tells only on which side of the number the result lay.

Chain of Serine/threonine-protein kinase PLK3 (Homo sapiens) (Q9H4B4 whole entry, looked up): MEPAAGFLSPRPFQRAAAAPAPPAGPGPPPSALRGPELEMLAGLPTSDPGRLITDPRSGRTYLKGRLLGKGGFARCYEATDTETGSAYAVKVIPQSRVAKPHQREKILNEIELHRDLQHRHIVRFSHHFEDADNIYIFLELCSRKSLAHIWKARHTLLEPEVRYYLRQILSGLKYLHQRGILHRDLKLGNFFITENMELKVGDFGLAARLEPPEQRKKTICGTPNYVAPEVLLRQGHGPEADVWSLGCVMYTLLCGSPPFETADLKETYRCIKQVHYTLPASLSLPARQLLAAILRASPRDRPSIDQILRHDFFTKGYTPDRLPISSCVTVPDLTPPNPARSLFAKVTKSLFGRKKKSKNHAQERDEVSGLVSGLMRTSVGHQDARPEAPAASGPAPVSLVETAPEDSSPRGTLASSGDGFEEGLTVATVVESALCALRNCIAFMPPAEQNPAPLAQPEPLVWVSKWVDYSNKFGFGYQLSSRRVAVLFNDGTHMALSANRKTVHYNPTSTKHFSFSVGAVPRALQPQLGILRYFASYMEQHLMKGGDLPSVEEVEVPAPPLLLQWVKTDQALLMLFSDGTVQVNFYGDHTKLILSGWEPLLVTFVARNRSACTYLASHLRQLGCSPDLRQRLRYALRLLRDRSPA

On to `COc1cc(C(=O)NC2CCN(C)CC2)ccc1Nc1ncc2c(n1)N(C(C)C)[C@H](C)C(=O)N2C`, for which the pIC50 in assay [1] was 6.01; in assay [2], 7.60; in assay [3], 6.38.

For `COc1cc(C(=O)NC2CCN(C)CC2)ccc1Nc1ncc2c(n1)N(C1CCCC1)CC(=O)N2C`, the pIC50 in [1] is 4.59; in assay [2], 7.27; in assay [3] it was 5.18.

In the case of `COc1cc(C(=O)NC2CCNCC2)ccc1Nc1ncc2c(n1)N(C1CCCC1)[C@H](C)C(=O)N2C`, the pIC50 in assay [1] was 6.25; in assay [2], 8.05; in assay [3] it was 6.96.

On to `COc1cc(C(=O)NCCN(C)C)ccc1Nc1ncc2c(n1)N(C1CCCC1)[C@H](C)C(=O)N2C`, for which the pIC50 in [1] was 6.41; in assay [2] it was 7.68; in [3] it was 6.98.

For the molecule `CC[C@@H]1C(=O)N(C)c2cnc(Nc3ccc(C(=O)NC4CCN(C)CC4)cc3OC)nc2N1C(C)C`, the negative logarithm of the IC50 (pIC50) is 8.40 in assay [2] and 6.73 in [3].

Consider `COC(=O)c1ccc(Nc2ncc3c(n2)N(C2CCCC2)[C@H](C)C(=O)N3C)c(OC2CCCC2)c1`, for which the pIC50 in assay [1] was 6.03; in [2], 6.34; in assay [3], 6.60.

For the molecule `COc1cc(C(=O)NC2CCN(C)CC2)ccc1Nc1ncc2c(n1)N(C1CCCC1)[C@H](C)C(=O)N2C`, the Activity in assay [4] was 0.3 to 0.5%; in [5] it was 0.3 to 0.5%; in assay [6], 12%; in assay [7], 0.3 to 0.5%. For the same molecule, the results for the negative-log IC50 (pIC50) in [1], in [2] and in [3] were 6.47, 8.96 and 7.08, respectively.

With `CC[C@@H]1C(=O)Nc2cnc(Nc3ccc(C(=O)NC4CCN(C)CC4)cc3OC)nc2N1C1CCCCC1`, in the assay filed under Homo sapiens, the Ratio IC50 was above 250. Also, the pIC50 was 7.43 in assay [2] and below 5.00 in assay [3].

Regarding `CC[C@@H]1C(=O)N(C)c2cnc(Nc3ccc(C(=O)NC4CCN(C)CC4)cc3OC)nc2N1C1CCCCC1`, the pIC50 is 8.40 in [2] and 6.19 in assay [3].

On to `C[C@@H]1C(=O)N(C)c2cnc(Nc3ccc(C(=O)NC4CCN(C)CC4)cc3OC3CCCC3)nc2N1C1CCCC1`, for which the pIC50 in assay [1] was 6.99; in [2], 7.40; in assay [3], 7.55. Also, the outcome in the assay with MOLM-13 was Active.

`COc1cc(C(=O)NC2CCCCC2)ccc1Nc1ncc2c(n1)N(C1CCCC1)[C@H](C)C(=O)N2C`: the pIC50 is 6.42 in assay [1], 6.80 in assay [2] and 6.97 in assay [3].

On to `CN1CCC(NC(=O)c2ccc(Nc3ncc4c(n3)N(C3CCCC3)CC(=O)N4C)c(OC3CCCC3)c2)CC1`, for which the pIC50 was 5.45 in assay [1] and 6.16 in assay [3].

Turning to `CCC[C@@H]1C(=O)N(C)c2cnc(Nc3ccc(C(=O)NC4CCN(C)CC4)cc3OC3CCCC3)nc2N1C1CCCC1`, the pIC50 in assay [1] is 5.71; in assay [2], 7.33; in assay [3], 6.22.

For the molecule `COc1cc(C(=O)NC2CCN(C)CC2)ccc1Nc1ncc2c(n1)N(C(C)C)[C@H](CC(C)C)C(=O)N2C`, the pIC50 in assay [2] was 6.66; in assay [3], 4.38.

On to `COc1cc(C(=O)NC2CCN(C)CC2)ccc1Nc1ncc2c(n1)N(C1CCCCC1)[C@H](C)C(=O)N2C`, for which the pIC50 in assay [1] was 6.12; in assay [2], 8.07; in assay [3], 6.51.

In the case of `COc1cc(C(=O)NCCc2ccccc2)ccc1Nc1ncc2c(n1)N(C1CCCC1)[C@H](C)C(=O)N2C`, the pIC50 in assay [1] is 6.25; in [2] it was 7.57; in assay [3], 6.74.

Take `CC[C@@H]1C(=O)Nc2cnc(Nc3ccc(C(=O)NC4CCN(C)CC4)cc3OC)nc2N1C(C)C`: in the assay listed under Homo sapiens, the Ratio IC50 is above 250. The pIC50 is 5.58 in assay [2] and below 5.00 in assay [3].

As for `C[C@H]1C(=O)N(C)c2cnc(Nc3ccc(C(=O)NC4CCN(C)CC4)cc3OC3CCCC3)nc2N1C1CCCC1`, the figures for the pIC50 in assay [1], in assay [2] and in assay [3] were 6.61, 6.90 and 7.23, respectively.

Take `COc1cc(C(=O)NC2CCN(C)CC2)ccc1Nc1ncc2c(n1)N(C1CCOCC1)[C@H](CC(C)C)C(=O)N2C`: the results for the pIC50 in [1], in [2] and in assay [3] were below 4.30, 6.49 and below 4.30, respectively.

In the case of `COc1cc(C(=O)NC2CCN(C)CC2)ccc1Nc1ncc2c(n1)N(C1CCCC1)[C@@H](C)C(=O)N2C`, the pIC50 in assay [1] was 6.64; in [2], 8.06; in assay [3], 6.97.

`CCC[C@@H]1C(=O)N(C)c2cnc(Nc3ccc(C(=O)NC4CCN(C)CC4)cc3OC)nc2N1C1CCCC1`: in the assay filed under Homo sapiens, the Ratio IC50 was above 250. In addition, the pIC50 in [1] was 5.07; in [2], 8.00; in assay [3], 5.59.

Consider `COc1cc(C(=O)N2CCCCC2)ccc1Nc1ncc2c(n1)N(C1CCCC1)[C@H](C)C(=O)N2C`, for which the pIC50 in assay [1] is 6.43; in [2], 7.02; in [3], 7.03.

For the origin of these results see ChEMBL document CHEMBL4196154, “Structure-Guided Design and Development of Potent and Selective Dual Bromodomain 4 (BRD4)/Polo-like Kinase 1 (PLK1) Inhibitors” (J Med Chem, 2018).
